# According to ChEMBL document CHEMBL4038284, “Synthesis of novel quinoline-based 4,5-dihydro-1H-pyrazoles as potential anticancer, antifungal, antibacterial and antiprotozoal agents” (Eur J Med Chem, 2017):
# Key:
# [1] = system: Cryptococcus neoformans; assay: Growth inhibition of Cryptococcus neoformans ATCC 32264 at 3.4 ug/ml incubated for 48 hrs under dark condition by broth microdilution method relative to control; assay type: functional; conditions: ATCC 32264, 48 h, read-out: GI
# [2] = system: Cryptococcus neoformans; assay: Growth inhibition of Cryptococcus neoformans ATCC 32264 at 125 ug/ml incubated for 48 hrs under dark condition by broth microdilution method relative to control; assay type: functional; conditions: ATCC 32264, 48 h, read-out: GI
# How it was run: (§1)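 CLSI M27-A3 broth microdilution in RPMI-1640, DMSO ≤1%. Inoculum 1-5 × 10^3 CFU/mL. Incubated 48 h at 30 °C, dark. % inhibition = 100 − (OD405 test − sterility control)/(OD405 growth control − sterility control), with growth and sterility control wells. Triplicate.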
# [3] = system: Staphylococcus aureus; assay: Antibacterial activity against methicillin-resistant Staphylococcus aureus ATCC 43300 after 24 hrs by resazurin dye based microdilution assay; assay type: functional; conditions: ATCC 43300, 24 h
# How it was run: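 Broth microdilution in Mueller Hinton broth, inoculum 5 × 10^5 – 8 × 10^5. Compound stocks diluted in MHB with 5% DMSO and 0.1% Tween 80. Incubation 24 h at 35-37 °C. MIC is the lowest concentration with visible growth inhibition and/or by resazurin (1 mg/mL) read-out. Gentamicin as control. Run in duplicate, replicated at least three times.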
# [4] = system: Cryptococcus neoformans; assay: Growth inhibition of Cryptococcus neoformans ATCC 32264 at 31.25 ug/ml incubated for 48 hrs under dark condition by broth microdilution method relative to control; assay type: functional; conditions: ATCC 32264, 48 h, read-out: GI; how it was run: as §1
# [5] = system: Candida albicans; assay: Antifungal activity against Candida albicans ATCC 10231 incubated for 48 hrs under dark condition by broth microdilution method; assay type: functional; conditions: ATCC 10231, 48 h
# How it was run: (§2)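 CLSI M27-A3 broth microdilution in RPMI-1640, DMSO ≤1%, compounds at 250-0.98 µg/mL final. Inoculum 1-5 × 10^3 CFU/mL. Incubated 48 h at 30 °C in a moist dark chamber, read at OD405. MIC80 and MIC50 taken from % inhibition dose-response curves (mean ± SEM, triplicate). Amphotericin B was the positive control.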
# [6] = system: Cryptococcus neoformans; assay: Growth inhibition of Cryptococcus neoformans ATCC 32264 at 15.62 ug/ml incubated for 48 hrs under dark condition by broth microdilution method relative to control; assay type: functional; conditions: ATCC 32264, 48 h, read-out: GI; how it was run: as §1
# [7] = system: Plasmodium falciparum; assay: Antiplasmodial activity against chloroquine-sensitive Plasmodium falciparum 3D7 assessed as reduction in parasitic LDH activity after 48 hrs by Malstat reagent based […] method; assay type: functional; conditions: 3D7, 48 h
# How it was run: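 Unsynchronized P. falciparum 3D7 at 0.5% parasitemia and 1% hematocrit in RPMI with 3% Albumax II. Exposed to 100, 25, 6.25 and 1.56 µg/mL for 48 h at 37 °C under 90% N2/5% CO2/5% O2. After three freeze-thaw cycles, LDH measured with Malstat and NBT/PES, 1 h in the dark, read at 650 nm. IC50 by Probit; triplicate, ≥2 experiments.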
# [8] = system: Candida albicans; assay: Growth inhibition of Candida albicans ATCC 10231 at 31.25 ug/ml incubated for 48 hrs under dark condition by broth microdilution method relative to control; assay type: functional; conditions: ATCC 10231, 48 h, read-out: GI; how it was run: as §1
# [9] = system: Candida albicans; assay: Growth inhibition of Candida albicans ATCC 10231 at 7.8 ug/ml incubated for 48 hrs under dark condition by broth microdilution method relative to control; assay type: functional; conditions: ATCC 10231, 48 h, read-out: GI; how it was run: as §1
# [10] = system: Staphylococcus aureus; assay: Antibacterial activity against vancomycin-intermediate Staphylococcus aureus after 24 hrs by resazurin dye based microdilution assay; assay type: functional
# How it was run: (§3)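 MIC taken as the lowest concentration giving visible inhibition and/or by resazurin (1 mg/mL). Gentamicin was the control. Run in duplicate, repeated at least three times.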
# [11] = system: Cryptococcus neoformans; assay: Antifungal activity against Cryptococcus neoformans ATCC 32264 incubated for 48 hrs under dark condition by broth microdilution method; assay type: functional; conditions: ATCC 32264, 48 h; how it was run: as §2
# [12] = system: Candida albicans; assay: Growth inhibition of Candida albicans ATCC 10231 at 15.62 ug/ml incubated for 48 hrs under dark condition by broth microdilution method relative to control; assay type: functional; conditions: ATCC 10231, 48 h, read-out: GI; how it was run: as §1
# [13] = system: Klebsiella pneumoniae; assay: Antibacterial activity against ESBL positive Klebsiella pneumoniae ATCC 700603 after 24 hrs by resazurin dye based microdilution assay; assay type: functional; conditions: Klebsiella pneumoniae, 700603, 24 h; how it was run: as §3
# [14] = system: Cryptococcus neoformans; assay: Growth inhibition of Cryptococcus neoformans ATCC 32264 at 62.5 ug/ml incubated for 48 hrs under dark condition by broth microdilution method relative to control; assay type: functional; conditions: ATCC 32264, 48 h, read-out: GI; how it was run: as §1
# [15] = system: Pseudomonas aeruginosa; assay: Antibacterial activity against Pseudomonas aeruginosa ATCC 27853 after 24 hrs by resazurin dye based microdilution assay; assay type: functional; conditions: ATCC 27853, 24 h; how it was run: as §3
# [16] = system: Neisseria gonorrhoeae; assay: Antibacterial activity against beta lactamase positive Neisseria gonorrhoeae ATCC 31426 by oxidase test; assay type: functional
# How it was run: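 Agar dilution MIC on GC agar with 1% isovitalex containing increasing compound concentrations. Plates inoculated with about 1×10^4 CFU (5 µL). MIC is the lowest concentration that inhibited growth, with growth confirmed by oxidase test. Run in duplicate, repeated at least three times.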
# [17] = system: Candida albicans; assay: Growth inhibition of Candida albicans ATCC 10231 at 3.4 ug/ml incubated for 48 hrs under dark condition by broth microdilution method relative to control; assay type: functional; conditions: ATCC 10231, 48 h, read-out: GI
# [18] = system: Leishmania panamensis; assay: Antileshmanial activity against EpiR/GFP fused Leishmania panamensis MHOM/CO/87/UA140 intracellular amastigotes infected in human […] cells after 72 hrs by flow cytometric method; assay type: functional, cell-based; conditions: MHOM/CO/87/UA140, 72 h
# How it was run: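 PMA-treated U-937 cells (3 × 10^5 cells/mL) infected with stationary-phase GFP L. panamensis promastigotes (15:1), 3 h at 34 °C, then washed. After 24 h, compounds added at 50, 12.5, 3.125 and 0.78 µg/mL for 72 h at 37 °C. EC50 by Probit; triplicate, two experiments.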
# [19] = system: Candida albicans; assay: Growth inhibition of Candida albicans ATCC 10231 at 62.5 ug/ml incubated for 48 hrs under dark condition by broth microdilution method relative to control; assay type: functional; conditions: ATCC 10231, 48 h, read-out: GI; how it was run: as §1
# [20] = system: Cryptococcus neoformans; assay: Growth inhibition of Cryptococcus neoformans ATCC 32264 at 7.8 ug/ml incubated for 48 hrs under dark condition by broth microdilution method relative to control; assay type: functional; conditions: ATCC 32264, 48 h, read-out: GI; how it was run: as §1
# [21] = system: Klebsiella pneumoniae; assay: Antibacterial activity against carbapenemase positive Klebsiella pneumoniae BAA 1705 after 24 hrs by resazurin dye based microdilution assay; assay type: functional; conditions: BAA 1705, 24 h; how it was run: as §3
# [22] = system: Trypanosoma cruzi; assay: Antitrypanosomal activity against Trypanosoma cruzi Tulahuen intracellular amastigote harboring LacZ infected in human U937 cells after 72 hrs by CPRG/Nonidet reagent based spectrophotometric method; assay type: functional, cell-based; conditions: U-937, 72 h
# How it was run: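 U-937 cells at 2.5 × 10^5 cells/mL in RPMI-1640 with 10% serum and 0.1 µg/mL PMA were infected with β-galactosidase-transfected Tulahuen epimastigotes at 5 parasites per cell. Infected cells were exposed to 50, 12.5, 3.125 and 0.78 µg/mL for 72 h. CPRG (100 uM) and 0.1% Nonidet P-40 were added for 3 h, read at 570 nm. EC50 by Probit. Triplicate, at least two experiments; benznidazole as reference.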
# [23] = system: Candida albicans; assay: Growth inhibition of Candida albicans ATCC 10231 at 125 ug/ml incubated for 48 hrs under dark condition by broth microdilution method relative to control; assay type: functional; conditions: ATCC 10231, 48 h, read-out: GI; how it was run: as §1
# [24] = system: Staphylococcus aureus; assay: Antibacterial activity against methicillin-sensitive Staphylococcus aureus ATCC 25923 after 24 hrs by resazurin dye based microdilution assay; assay type: functional; conditions: ATCC 25923, 24 h; how it was run: as §3
# [25] = system: Escherichia coli; assay: Antibacterial activity against Escherichia coli ATCC 25922 after 24 hrs by resazurin dye based microdilution assay; assay type: functional; conditions: ATCC 25922, 24 h; how it was run: as §3
# [26] = system: Candida albicans; assay: Growth inhibition of Candida albicans ATCC 10231 at 250 ug/ml incubated for 48 hrs under dark condition by broth microdilution method relative to control; assay type: functional; conditions: ATCC 10231, 48 h, read-out: GI; how it was run: as §1
# [27] = system: U-937; assay: Cytotoxicity against human U937 cells after 72 hrs by MTT assay; assay type: cell-based; conditions: u-937, 72 h
# How it was run: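 Exponentially growing U-937 at 1 × 10^5 cells/mL in RPMI-1640 with 10% FBS were exposed to 200, 50, 12.5 and 3.125 µg/mL for 72 h at 37 °C, 5% CO2. MTT for 3 h, stopped with isopropanol/SDS, formazan read at 570 nm, blank-corrected. LC50 by Probit from % viability against untreated cells. Triplicate, at least two independent experiments.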
# [28] = system: Cryptococcus neoformans; assay: Growth inhibition of Cryptococcus neoformans ATCC 32264 at 250 ug/ml incubated for 48 hrs under dark condition by broth microdilution method relative to control; assay type: functional; conditions: ATCC 32264, 48 h, read-out: GI; how it was run: as §1
structure (smiles),measurement,setting,value
COc1ccc(C2=NN(c3cc(Cl)cc(Cl)c3)C(c3cccc(Nc4ccnc5cc(Cl)ccc45)c3)C2)cc1 (stereo not given),inhibition of growth at 3.4 µg/mL,[1],0%
same,inhibition of growth at 125 µg/mL,[2],10.2%
same,MIC,[3],> 1000 µg/mL
same,inhibition of growth at 31.25 µg/mL,[4],3.09%
same,MIC50,[5],≥ 250 µg/mL
same,MIC80,[5],≥ 250 µg/mL
same,inhibition of growth at 15.62 µg/mL,[6],2.11%
same,EC50,[7],10.4 µg/mL
same,inhibition of growth at 31.25 µg/mL,[8],5.03%
same,inhibition of growth at 7.8 µg/mL,[9],1.72%
same,MIC,[10],> 1000 µg/mL
same,MIC50,[11],≥ 250 µg/mL
same,MIC80,[11],≥ 250 µg/mL
same,inhibition of growth at 15.62 µg/mL,[12],1.75%
same,MIC,[13],> 1000 µg/mL
same,inhibition of growth at 62.5 µg/mL,[14],6.18%
same,MIC,[15],> 1000 µg/mL
same,MIC,[16],> 1000 µg/mL
same,inhibition of growth at 3.4 µg/mL,[17],1.02%
same,EC50,[18],12.6 µg/mL
same,inhibition of growth at 62.5 µg/mL,[19],9.34%
same,inhibition of growth at 7.8 µg/mL,[20],0%
same,MIC,[21],> 1000 µg/mL
same,EC50,[22],31 µg/mL
same,inhibition of growth at 125 µg/mL,[23],10.3%
same,MIC,[24],> 1000 µg/mL
same,MIC,[25],> 1000 µg/mL
same,inhibition of growth at 250 µg/mL,[26],27.9%
same,LC50,[27],> 200 µg/mL
same,inhibition of growth at 250 µg/mL,[28],43%
COc1cc(C2=NN(c3cc(Cl)cc(Cl)c3)C(c3cccc(Nc4ccnc5cc(Cl)ccc45)c3)C2)cc(OC)c1OC (stereo not given),inhibition of growth at 3.4 µg/mL,[1],0%
same,inhibition of growth at 125 µg/mL,[2],6.13%
same,MIC,[3],> 1000 µg/mL
same,inhibition of growth at 31.25 µg/mL,[4],3.54%
same,MIC50,[5],≥ 250 µg/mL
same,MIC80,[5],≥ 250 µg/mL
same,inhibition of growth at 15.62 µg/mL,[6],3.54%
same,EC50,[7],10.9 µg/mL
same,inhibition of growth at 31.25 µg/mL,[8],5.79%
same,inhibition of growth at 7.8 µg/mL,[9],1.1%
same,MIC,[10],> 1000 µg/mL
same,MIC50,[11],≥ 250 µg/mL
same,MIC80,[11],≥ 250 µg/mL
same,inhibition of growth at 15.62 µg/mL,[12],2.69%
same,MIC,[13],> 1000 µg/mL
same,inhibition of growth at 62.5 µg/mL,[14],3.82%
same,MIC,[15],> 1000 µg/mL
same,MIC,[16],> 1000 µg/mL
same,inhibition of growth at 3.4 µg/mL,[17],0.27%
same,EC50,[18],16.5 µg/mL
same,inhibition of growth at 62.5 µg/mL,[19],5.81%
same,inhibition of growth at 7.8 µg/mL,[20],3.27%
same,MIC,[21],> 1000 µg/mL
same,EC50,[22],21.9 µg/mL
same,inhibition of growth at 125 µg/mL,[23],10.6%
same,MIC,[24],> 1000 µg/mL
same,MIC,[25],> 1000 µg/mL
same,inhibition of growth at 250 µg/mL,[26],20.3%
same,LC50,[27],> 200 µg/mL
same,inhibition of growth at 250 µg/mL,[28],25.6%
